High-throughput results deposited in PubChem by PCMD.
Yeast eIF2B – GCN4-lacZ reporter reduction in eIF2B-epsilon mutant yeast, primary screen, S. cerevisiae, eIF2B-epsilon R284H, Beta-Glo luminescence; inhibition, % at 25 µM (by protocol); actives 0.91% (n = 27,000); AID 688, 2007;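 active = mutant luminescence inhibited past about 50% while wild type luminescence and mutant growth stay under set limits, limit read from the data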
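Material – yeast eIF2B-epsilon R284H mutant carrying GCN4–beta-galactosidase fusion · Medium – YPD yeast growth medium · Compound – one concentration, 25 µM, 0.25% DMSO · Times – 16 h at 30 °C exposure · Signal – Beta-Glo luminescence plus absorbance at 595 nm · Read-out – % inhibition of reporter signal and growth versus controls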
Yeast growth tox – yeast growth toxicity, wild-type and mutant, primary screen, cytotoxicity control for eIF2B function restoration project, wild-type and eIF2Bepsilon R284H mutant, A595; S. cerevisiae wild-type growth, A595 turbidity, 16 h; growth inhibition, % at 25 µM (by protocol); actives 0.3% (n = 30,000);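 active = mutant and wild-type yeast strains alike exhibit over 30% growth inhibition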;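 also: 0% = untreated cell controls and 100% = YPD media blanks without cells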
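Test system: Wild-type and eIF2Bepsilon-R284H mutant S. cerevisiae, screened separately | Dosing: Single 25 µM compound dose in 0.2% DMSO | Schedule: 16 h compound exposure during growth at 30 °C | Detection: A595 turbidity | Evaluation: Growth inhibition (%) versus cell controls and blanks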
* marks the source's active call; other numbers are inactive results. Most compounds without a hit are left out; they make up all but 1% or so of the library.

What do the screens show for `CN1c2ccsc2C(O)=C(C(=S)Nc2ccc(F)c(Cl)c2)S1(=O)=O`?
Yeast eIF2B: 4.1; Yeast growth tox: 14.6

What do the screens show for `O=C(O)CCC(=O)N1CCN(c2cccc(Cl)c2)CC1`?
Yeast eIF2B: 34.7; Yeast growth tox: -2.1

Results for N#Cc1ccc(-c2ccco2)nc1SCc1ccccc1 ?
Yeast eIF2B: 18.7; Yeast growth tox: -12.3

What do the screens show for `CCOC(=O)COc1ccc(S(=O)(=O)NCc2ccco2)cc1`?
Yeast eIF2B: 53.5*; Yeast growth tox: -9.5

What do the screens show for `Cc1cccc(Nc2nnc(-c3ccc(C(=O)N4C[C@H]5C[C@H](C4)c4cccc(=O)n4C5)cc3)c3ccccc23)c1`?
Yeast growth tox: 8.6

What do the screens show for `COCCNC(=O)c1cc2oc3ccccc3c2n1C`?
Yeast eIF2B: 40.5; Yeast growth tox: 19.8

How did Cc1cc(/C=N/n2cnnc2)c(C)n1-c1ccccc1 do in these assays?
Yeast growth tox: 12.7

Results for COC(=O)CSc1nc(-c2cccs2)ccc1C#N ?
Yeast eIF2B: 26.1

Results for Cc1ccc(Oc2ccc(OCC(=O)OC3CCS(=O)(=O)C3)cc2)cc1 (configuration not stated) ?
Yeast eIF2B: 6.0

Results for CC(=O)Oc1ccc2c(C)cc(=O)oc2c1 ?
Yeast eIF2B: 19.6; Yeast growth tox: 8.2

What do the screens show for `Cc1cc2c(cc1C)CSC(c1ccccc1O)SC2`?
Yeast growth tox: 80.7*

How did CC(C)(Oc1ccc(Cl)cc1)C(=O)Nc1ccncc1 do in these assays?
Yeast growth tox: 75.7*

Results for CCOC(=O)N1CCN(C(=O)c2ccc(N3CCCC3=O)cc2)CC1 ?
Yeast eIF2B: 56.2*; Yeast growth tox: 1.5

How did Cc1cc(=O)oc2cc(OCC(=O)N3CCCc4ccccc43)ccc12 do in these assays?
Yeast eIF2B: -7.3; Yeast growth tox: 2.9

Results for Cc1ccc(-c2nnn(CCC(=O)Nc3ccc4c(c3)OCO4)n2)cc1 ?
Yeast eIF2B: 7.9; Yeast growth tox: -55.0

What do the screens show for `CCC(CC)COC(=O)C(C#N)c1nc2ccccc2nc1N1CCOCC1` (configuration not stated)?
Yeast eIF2B: 14.0; Yeast growth tox: 12.2

Results for O=C1NC(NS(=O)(=O)c2ccc(Cl)cc2)(C(F)(F)F)C(=O)N1Cc1cccnc1 (configuration not stated) ?
Yeast eIF2B: 9.2; Yeast growth tox: 20.4

What do the screens show for `CC(NC(=O)c1cccs1)C(=O)NC1=NCCS1` (configuration not stated)?
Yeast eIF2B: 23.4

What do the screens show for `CC(=O)Oc1ccc(N2C(=O)C3C(C2=O)C2(C)C=CC3(C)O2)cc1` (configuration not stated)?
Yeast eIF2B: 39.3; Yeast growth tox: 61.1*

What do the screens show for `CCOc1nnnc2c1sc1nc(N3CCOCC3)c3c(c12)CCCC3`?
Yeast growth tox: 18.3

Results for N#CC1=C(N)N2C(=C(C#N)C1c1ccccc1)Sc1ccccc12 (configuration not stated) ?
Yeast eIF2B: 13.8; Yeast growth tox: 7.2

How did CCCOc1ccc(N2C(=O)CC(SC(=NC)Nc3ccc(F)cc3)C2=O)cc1 (configuration not stated) do in these assays?
Yeast eIF2B: 10.2; Yeast growth tox: -15.9

What do the screens show for `N/C(Cc1ccc([N+](=O)[O-])cc1)=N\OC(=O)c1ccc([N+](=O)[O-])cc1`?
Yeast eIF2B: 15.8; Yeast growth tox: 5.4

How did Cn1c(Cc2ccccc2)nnc1SCC(=O)c1cccs1 do in these assays?
Yeast eIF2B: 9.0; Yeast growth tox: 1.4

How did COc1ccc(C(=O)OC(COc2ccccc2)Cn2ccnc2)cc1 (configuration not stated) do in these assays?
Yeast eIF2B: 75.9; Yeast growth tox: 68.3*

Results for O=C(NC1CCCCC1)N1CCN(C(c2ccccc2)c2ccccc2)CC1 ?
Yeast growth tox: -0.3

How did O=C1CC(N2CCN(c3ccc(F)cc3)CC2)C(=O)N1Cc1cccs1 (configuration not stated) do in these assays?
Yeast eIF2B: 4.7; Yeast growth tox: 1.9

What do the screens show for `O=C(O)c1ccc(CSc2n[nH]c(-c3ccco3)n2)cc1`?
Yeast eIF2B: 66.7*; Yeast growth tox: -13.3

Results for CN(C)C(=O)COC(=O)/C=C/c1ccccc1[N+](=O)[O-] ?
Yeast growth tox: 22.3

Results for COC(=O)C(NC(=O)c1ccco1)(Nc1nc(C)cs1)C(F)(F)F (configuration not stated) ?
Yeast eIF2B: 52.0*; Yeast growth tox: 4.9

How did CCCCNS(=O)(=O)c1cccc(S(=O)(=O)N2CCCC2)c1 do in these assays?
Yeast eIF2B: 52.8*; Yeast growth tox: -9.2

What do the screens show for `O=C(Nc1ccccc1N1CCN(C(=O)c2ccccc2)CC1)c1cc2ccccc2o1`?
Yeast eIF2B: 50.0*; Yeast growth tox: -30.0

Results for CCOC(=O)C1=C(c2ccccc2)N(C)C(=O)NC1c1ccc(O)c(OC)c1 (configuration not stated) ?
Yeast eIF2B: 50.2*; Yeast growth tox: -6.9

What do the screens show for `CCOC(=O)CC(=O)CSc1nc(C)cc(-c2cccnc2)c1C#N`?
Yeast eIF2B: 55.1*; Yeast growth tox: -7.5

How did O=C(CSc1nnc(-c2ccco2)o1)NC(=O)Cc1ccccc1 do in these assays?
Yeast eIF2B: 23.9; Yeast growth tox: 7.8

Results for CCN1CCN(c2cc(-c3ccccc3)nc3cc(-c4cccc(F)c4)nn23)CC1 ?
Yeast eIF2B: 53.2*

What do the screens show for `Cc1ccc(NC(=O)CSC2=C(C#N)C(c3ccco3)C3=C(CCCC3=O)N2)cc1` (configuration not stated)?
Yeast eIF2B: -7.0; Yeast growth tox: 5.5

How did CNC(=O)CCn1nc(-c2ccccc2)c2ccccc2c1=O do in these assays?
Yeast eIF2B: 58.9*; Yeast growth tox: -4.0

How did Cc1cc(C)c(S(=O)(=O)N2CCC(C(=O)NCc3ccc(Cl)cc3Cl)CC2)c(C)c1 do in these assays?
Yeast growth tox: 82.3*

Results for CN(Cc1c(F)cccc1Cl)c1ccc(S(=O)(=O)N2CCOCC2)cn1 ?
Yeast eIF2B: 57.4*; Yeast growth tox: -4.9

Results for CC(C)CN1C(=S)SC(C)(C)C1n1oc(=O)n(-c2ccc(Cl)cc2)c1=O (configuration not stated) ?
Yeast eIF2B: 9.4; Yeast growth tox: 12.8

How did CC(C)(C)CC(C)(C)NC(=O)CSCC(=O)Nc1ccc2ccccc2c1 do in these assays?
Yeast eIF2B: 20.4; Yeast growth tox: -22.0

What do the screens show for `COc1cc(/C=C/C(=O)c2c(O)cc(C)oc2=O)cc(OC)c1O`?
Yeast eIF2B: 11.2; Yeast growth tox: 11.9

Results for CC(=O)SC(C)CC(=O)NCc1ccccc1 (configuration not stated) ?
Yeast growth tox: 29.0

What do the screens show for `O=C(Nc1nc(-c2ccc(S(=O)(=O)N3CCCCCC3)cc2)cs1)c1cccs1`?
Yeast eIF2B: 60.2*; Yeast growth tox: -5.5
